These results are taken from article PMC7069794 (Hepatology (Baltimore, Md.), 2020).

Data set [1] relates to Paneth cells / intestinal crypts of WT mice. Briefly: acute zinc deprivation by dithizone in mice. Type of data set: in vivo. The settings on record: dithizone 75 mg/kg i.p., 6 h. In short, it runs like this: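 Male WT mice received dithizone at 75 mg/kg i.p., and intestines were collected 6 h later. Small-intestinal crypts were isolated for imaging and bacterial killing, and ileal Defa5 and Lyz1 mRNA was measured relative to untreated mice, n=6. Data are mean±SD, compared by t-test, rank-sum or ANOVA as appropriate (P<0.05).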

The test system of data set [2] is released crypt components (mainly AMPs) of isolated mouse crypts. In kind it is cell-based, mice. The settings on record: 10 μmol/L carbamyl choline, then 2 μmol/L TPEN for 30 min; n=6. In short, it runs like this: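 Crypts isolated from male WT mouse small intestine were treated with 10 μmol/L carbamyl choline to induce granule release. Released material was then exposed to 2 μmol/L TPEN for 30 min for zinc chelation, and its bactericidal activity was measured, n=6. Data are mean±SD.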

Data set [3] deals with E. coli ML35. Briefly: E. coli ML35 killing of HD5 with or without zinc determined by flow cytometry. In kind it is cell-based. The conditions noted are these: n=6; for bactericidal activity: oxidized and reduced forms of HD5, without zinc. A general note: Flow cytometry measures light scatter and fluorescence of single cells or particles in a stream.
The subject of data set [4] is pair-fed and alcohol-fed mice. Nature of the data set: LPS injection 4 hours before finishing chronic feeding in mice. The settings on record: LPS 4 mg/kg i.p., n=6. Type of data set: in vivo. In short, it runs like this: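 Male mice, 12 weeks old, were fed ethanol-containing Lieber-DeCarli liquid diet (alcohol-fed) or isocaloric control liquid diet (pair-fed) for 8 wk. A single LPS dose of 4 mg/kg was given i.p. 4 h before the end of feeding. Read-out was relative hepatic Lcn2 and Cxcl1 mRNA, n=6. Data are mean±SD, compared by t-test or one-way ANOVA with Newman-Keuls post hoc test (P<0.05).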

Data set [5] has as its system Hepa1c1c7 mouse hepatoma cells. In kind it is cell-based. The settings on record: LPS 100 ng/mL, 6 h; n=3.
In data set [6] the test system is pepsin. In kind it is in vitro ADME.
Data set [7] deals with alcohol-fed mice. Type of data set: in vivo.
The subject of data set [8] is mice. The settings on record: cited from earlier work.
Data set [9] in a line: overnight incubation of HD5red with or without zinc, nUHPLC-MS. In kind it is physicochemical.

For the molecule `S=C(N=Nc1ccccc1)NNc1ccccc1` [Dithizone, dithizone], the PC degranulation entry in data set [1] is “rapid PC degranulation”. In addition, the crypt bacterial killing result in data set [1] (n=6) is on record as “impaired”. Moreover, in data set [1] (ileal mRNA, n=6), the “expression of Defa5 and Lyz1” value is “reduced”.

On to `c1ccc(CN(CCN(Cc2ccccn2)Cc2ccccn2)Cc2ccccn2)nc1` [TPEN, N,N,N′,N′-Tetrakis(2-pyridylmethyl)ethylenediamine], for which the “bacterial killing of released crypt components after zinc chelation” value in data set [2] is “impaired bacterial killing”.

As for `[Zn]` [Zinc, zinc], the “bacterial viability, zinc alone” value in [3] (zinc without HD5) is “did not affect bacterial viability”.

As to lipopolysaccharide [LPS], in data set [4] (alcohol-fed mice), the “hepatic Cxcl1 expression in AF mice in response to LPS” value is given as “did not further alter” and the “hepatic Lcn2 in AF mice in response to LPS” value is reported as “only mildly upregulated”. Also, in [4] (pair-fed mice), the “hepatic Lcn2 and Cxcl1 in PF mice in response to LPS” value is reported as “dramatically upregulated”. In addition, in [5], the “Lcn2 and Cxcl1 expressions in Hepa1c1c7 hepatocytes” value is “directly stimulated”.

B1: human α-defensin 5 (peptide, UniProt Q01523 20-94, looked up)
Defensin alpha 5: ESLQERADEATTQKQSGEDNQDLAISFAGNGLSALRTSGSQARATCYCRTGRCATRESLSGVCEISGRLYRLCCR
modifications: Defensin-5
Consider B1, for which the “antibacterial function of both forms of HD5 with zinc” value in data set [3] (HD5 oxidized and reduced forms, with zinc vs without) is on record as “significantly improved”. In addition, the bactericidal activity result in data set [3] was “effectively killed bacteria”. Moreover, in data set [6], the “intact HD5 that bypassed gastric digestion” value was 75%. The “intestinal structural changes (slight villous blunting), H&E staining” value in data set [7] (AF+HD5 group vs AF group (Fig. S11)) is listed as “improved”. In addition, the “Verrucomicrobiaceae abundance in cecal contents” value in data set [7] (AF+HD5 mice, mean±SD, AF mice 2.03±0.69%, P<0.001, n=8) worked out at 20.39±5.29%. In data set [7] (AF+HD5 vs AF, n=8), the “plasma ALT levels” value was “decreased”. Moreover, the “A. muciniphila abundance, PCR analysis” value in [7] (cecal contents, AF+HD5 vs AF, n=4) was “significantly enriched”. In [7] (ileal mRNA, AF+HD5 vs AF), the “expression of intestinal Il22” value is recorded as “notably augmented”; the “levels of inflammatory cytokines/chemokines, including Ip10, Tnfa, and Mip2” value is “lowered”. Besides, the “expression of ileal α-defensins, including Defa4, Defa20 and Defa21” value in data set [7] (ileal mRNA, AF+HD5 vs AF, n=6) is “upregulated”. The “alcohol-impaired distribution of ZO-1 and claudin-1” value in data set [7] (ileum, IF staining and Western blot, n=3) is “reversed”. The “alcohol-induced Lcn2 and Cxcl1 elevation, macrophage activation, and immune cell infiltration” value in data set [7] (liver, mRNA n=6, IHC/IF n=3) is reported as “reduced”. In addition, the “plasma ethanol levels and protein levels of CYP2E1 and ALDH2” value in data set [7] (mouse, in vivo) is given as “remained the same”. Also, the “PAMP translocation, including endotoxemia and increased hepatic bacterial DNAs” value in data set [7] (plasma endotoxin, hepatic 16S rRNAs, n=8) is given as “effectively reversed”. For the same molecule, the “intestinal injury caused by alcohol and colitis” value in data set [8] is “attenuated”. The “Akkermensia sp. in mice” value in [8] (without decreasing microbial diversity) was “increased”.

B2: HD5red: reduced form of HD5 (peptide, UniProt Q01523 20-94, looked up)
Defensin alpha 5: B1 Defensin alpha 5
modifications: Defensin-5 reduced form
Turning to B2, the “redox state of HD5red after overnight incubation in the absence of zinc” value in data set [9] (no zinc) is listed as “all became oxidized”. The “redox state of HD5red after overnight incubation with zinc” value in [9] (with zinc) is “a majority of HD5 remained in reduced forms”. The bactericidal activity entry in data set [3] is “more potent”.
